Converted amounts (≈) assume the structure as drawn.
Tests used:
[1] = tested on: Human immunodeficiency virus 1; experiment: Antiviral activity against HIV1 infected in human C8166 cells assessed as inhibition of virus-induced cytopathic effect; type: functional, organism-based; conditions: Human immunodeficiency virus 1, C8166
Method in brief: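 HIV-1 cytopathic-effect inhibition assay in C8166 cells gives EC50; cytotoxicity to C8166 cells measured in parallel by MTT to give CC50. Azidothymidine served as positive control.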

[2] = tested on: Tobacco mosaic virus; experiment: Antiviral activity against Tobacco mosaic virus infected in right side leaf of Nicotiana glutinosa at 20 uM after 3 to 4 days by half-leaf method; type: functional
Method in brief: (§1)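 Half-leaf assay on N. glutinosa (local lesion host, 5–6-leaf stage, insect-free greenhouse). Purified TMV diluted to 32 μg/mL in 0.01 M PBS, mixed with compound (DMSO stock diluted with water) for 30 min, then rubbed on the left half-leaf; the right half received virus plus equal DMSO as control. Local lesions counted 3 or 4 days later, three repetitions; inhibition = (C−T)/C×100; ningnanmycin positive control.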

[3] = Therapeutic index, ratio of CC50 for human C8166 cells to EC50 for HIV1; type: cell-based; conditions: read-out: Ratio CC50/EC50
Method in brief: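 Ratio of CC50 (MTT cytotoxicity in C8166 cells) to EC50, where EC50 comes from an assay of inhibition of HIV-1 cytopathic effects; azidothymidine served as the positive control.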

[4] = Cytotoxicity against human C8166 cells by MTT assay; type: cell-based
Method in brief: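 C8166 cells assessed by MTT, with cytotoxicity expressed as CC50; azidothymidine served as the positive control.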

[5] = tested on: Tobacco mosaic virus; experiment: Antiviral activity against Tobacco mosaic virus infected in leaf of Nicotiana glutinosa assessed as protection against viral infection at 20 uM treated 6 hrs before infection; type: functional
Method in brief: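 Protection test: N. glutinosa leaves pretreated with 20 μM compound solution or DMSO solution for 6 h, then inoculated with purified TMV. Local lesions counted on the host leaves and inhibition rate computed from lesion numbers versus the DMSO control.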

[6] = tested on: Tobacco mosaic virus; experiment: Antiviral activity against Tobacco mosaic virus infected in right side leaf of Nicotiana glutinosa at 80 uM after 3 to 4 days by half-leaf method; type: functional; method in brief: as §1
[7] = tested on: Tobacco mosaic virus; experiment: Antiviral activity against Tobacco mosaic virus infected in right side leaf of Nicotiana glutinosa at 160 uM after 3 to 4 days by half-leaf method; type: functional; method in brief: as §1
[8] = tested on: Tobacco mosaic virus; experiment: Antiviral activity against Tobacco mosaic virus infected in right side leaf of Nicotiana glutinosa after 3 to 4 days by half-leaf method; type: functional, organism-based; method in brief: as §1
[9] = tested on: Tobacco mosaic virus; experiment: Antiviral activity against Tobacco mosaic virus infected in right side leaf of Nicotiana glutinosa at 10 uM after 3 to 4 days by half-leaf method; type: functional; method in brief: as §1
[10] = tested on: Tobacco mosaic virus; experiment: Antiviral activity against Tobacco mosaic virus infected in right side leaf of Nicotiana glutinosa at 40 uM after 3 to 4 days by half-leaf method; type: functional; method in brief: as §1
[11] = tested on: Tobacco mosaic virus; experiment: Antiviral activity against Tobacco mosaic virus infected in right side leaf of Nicotiana glutinosa at 5 uM after 3 to 4 days by half-leaf method; type: functional; method in brief: as §1

Structure (SMILES) | EC50 [1] [µg/mL] | inhibition at 20 µM [2] [%] | selectivity ratio [3] | CC50 [4] [µg/mL] | inhibition at 20 µM [5] [%] | inhibition at 80 µM [6] [%] | inhibition at 160 µM [7] [%] | IC50 [8] [µM] | inhibition at 10 µM [9] [%] | inhibition at 40 µM [10] [%] | inhibition at 5 µM [11] [%]
Cc1cc(=O)c2c(O)c(C)c(O)c(C)c2o1 | 5.46 (≈ 24.8 µM) | 8.6 | 10.5 | 57.5 (≈ 261 µM) | – | – | – | – | – | – | –
CC1(C)Oc2cc3oc(CO)cc(=O)c3c(O)c2C[C@@H]1O[C@@H]1O[C@H](CO)[C@@H](O)[C@H](O)[C@H]1O | – | – | > 109 | > 200 | – | – | – | – | – | – | –
COc1cc2oc(C)cc(=O)c2c(O)c1CC=C(C)C | 4.89 (≈ 17.8 µM) | 8.7 | 15.2 | 74.3 (≈ 271 µM) | – | – | – | – | – | – | –
Cc1cc(=O)c2c(CC(C)O[C@@H]3O[C@H](CO)[C@@H](O)[C@H](O)[C@H]3O)cc(O)cc2o1 (some centres undefined) | 1.87 (≈ 4.72 µM) | 8.6 | 63.3 | 118 (≈ 299 µM) | – | – | – | – | – | – | –
COc1cc2c(c3oc(C)cc(=O)c13)C=CC(C)(C)O2 | 4.49 (≈ 16.5 µM) | 9.2 | 8.3 | 37.3 (≈ 137 µM) | – | – | – | – | – | – | –
CC(=O)Cc1cc(O)cc2oc(C)cc(=O)c12 | 6.58 (≈ 28.3 µM) | 6.7 | 13.5 | 88.7 (≈ 382 µM) | – | – | – | – | – | – | –
CC(=O)[C@@H]1c2cc(O)cc(O)c2C(=O)C[C@]1(C)O | 3.16 (≈ 12.6 µM) | 6.4 | 28 | 88.3 (≈ 353 µM) | – | – | – | – | – | – | –
CC1=CC2(O)OC(C)=Cc3cc(O)cc(c32)O1 (centres undefined) [BARAKOL] | 4.28 (≈ 18.4 µM) | 9 | 17.1 | 73.4 (≈ 316 µM) | – | – | – | – | – | – | –
CNCC(=O)N[C@@H](CO)C(=O)N[C@H]1[C@H](O)[C@@H](O)[C@H](n2ccc(N)nc2=O)O[C@@H]1C(N)=O [NINGNANMYCIN] | – | 30.2 | – | – | 27.4 | 61.3 | 82.7 | 49.9 | 22.6 | 48.3 | 11.8
COc1cc2c(c3oc(C(=O)O)cc(=O)c13)C=CC(C)(C)O2 [PERFORATIC ACID] | 11.5 (≈ 38.2 µM) | 13.6 | 2.3 | 26.5 (≈ 87.7 µM) | 10.2 | 36.8 | 54.7 | 127 | 9.27 | 25.4 | 5.62
CC(=O)Cc1cc(O)cc2oc(C(=O)CCO)cc(=O)c12 [SIAMCHROMONES A] | 4.87 (≈ 16.8 µM) | 15.2 | 26 | 127 (≈ 436 µM) | 18.4 | 47.2 | 62.4 | 86.4 | 11.4 | 30.3 | 6.21
COc1cc(CC(C)=O)c2c(=O)cc(C(=O)CCO)oc2c1 [SIAMCHROMONES B] | 5.22 (≈ 17.2 µM) | 9.8 | 16.3 | 85.2 (≈ 280 µM) | – | – | – | – | – | – | –
COc1cc(CC(C)=O)c2c(=O)cc(CCCO)oc2c1 [SIAMCHROMONES C] | 6.34 (≈ 21.8 µM) | 8.6 | 6.87 | 43.6 (≈ 150 µM) | – | – | – | – | – | – | –
COc1cc(CC(C)=O)c2c(=O)cc(CCCOC(C)=O)oc2c1 [SIAMCHROMONES D] | 1.87 (≈ 5.63 µM) | 7.5 | > 107 | > 200 | – | – | – | – | – | – | –
C/C=C/c1cc(=O)c2c(CC(C)=O)cc(O)cc2o1 [SIAMCHROMONES E] | 2.85 (≈ 11 µM) | 9.2 | 9.37 | 26.7 (≈ 103 µM) | – | – | – | – | – | – | –
CC1(C)C=Cc2c(cc(O)c3c(=O)cc(CCCO)oc23)O1 [SIAMCHROMONES F] | 2.89 (≈ 9.56 µM) | 35.3 | 68 | 196 (≈ 650 µM) | 42.7 | 89.2 | 96.8 | 31.2 | 26.7 | 61.4 | 13.5
COc1cc2c(c3oc(CCCO)cc(=O)c13)C=CC(C)(C)O2 [SIAMCHROMONES G] | 8.46 (≈ 26.7 µM) | 5.7 | > 23.6 | > 200 | – | – | – | – | – | – | –
Cc1cc(=O)c2c(O)c(C)c(O[C@@H]3O[C@H](CO)[C@@H](O)[C@H](O)[C@H]3O)c(C)c2o1 [UNCINOSIDE A] | 3.87 (≈ 10.1 µM) | 7.9 | 5.89 | 22.8 (≈ 59.6 µM) | – | – | – | – | – | – | –
CC(C)c1cc(=O)c2c(O)cc(O[C@@H]3O[C@H](CO)[C@@H](O)[C@H](O)[C@H]3O)cc2o1 [URACHROMONE A] | 2.24 (≈ 5.86 µM) | 11.5 | 31 | 69.5 (≈ 182 µM) | 13.7 | 30.7 | 50.9 | 156 | 8.11 | 22.4 | 4.76
Cc1cn([C@H]2C[C@H](N=[N+]=[N-])[C@@H](CO)O2)c(=O)[nH]c1=O [ZIDOVUDINE] | 0.034 (≈ 0.127 µM) | – | > 5880 | > 200 | – | – | – | – | – | – | –

From ChEMBL document CHEMBL2163211, “Antiviral chromones from the stem of Cassia siamea” (J Nat Prod, 2012)
